Measured values: PMC3839535 (Nature chemical biology, 2013)
Entries after “also recorded” stand apart in the source; their conditions may differ.

Tests used:
[1] = target: T1, human melanopsin (Homo sapiens, UniProt Q9UHM6); assay: Radioligand binding with [^3H]2-AA41612 to CHO^Opn4 cell membranes; settings: competition binding
T1 sequence (Q9UHM6 1-478): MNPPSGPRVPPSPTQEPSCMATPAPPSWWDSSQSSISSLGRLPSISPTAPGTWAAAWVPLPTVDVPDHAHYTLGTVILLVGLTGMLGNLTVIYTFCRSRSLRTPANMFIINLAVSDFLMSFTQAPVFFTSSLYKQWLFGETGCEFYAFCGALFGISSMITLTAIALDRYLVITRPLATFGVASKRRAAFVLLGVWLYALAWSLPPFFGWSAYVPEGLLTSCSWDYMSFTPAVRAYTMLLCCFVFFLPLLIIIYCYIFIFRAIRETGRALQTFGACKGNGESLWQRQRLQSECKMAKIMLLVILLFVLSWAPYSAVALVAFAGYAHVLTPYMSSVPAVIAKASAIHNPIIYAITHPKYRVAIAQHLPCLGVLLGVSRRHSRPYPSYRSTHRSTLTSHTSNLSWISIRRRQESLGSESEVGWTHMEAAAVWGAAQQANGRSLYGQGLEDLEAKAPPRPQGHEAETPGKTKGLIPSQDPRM
Method in brief: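 Membranes came from light-exposed CHO cells stably expressing human melanopsin. Cells were sonicated in ice-cold 20 mM Tris-HCl, 10 mM EDTA, pH 7.4, then spun at 200g for 5 min and 40,000g for 20 min at 4 °C, and washed. Assay buffer was 50 mM Tris-HCl, 1 mM EDTA, 5 mM MgSO4, pH 7.4. Saturation binding used increasing concentrations of [3H] radioligand. Competition binding used 300 pM radioligand against increasing competitor for 2 h in the dark at 25 °C. Reactions were filtered through PEI-treated glass fibre filters and counted by scintillation. Nonspecific binding was defined with 10 µM 9-cis retinal, and specific binding was taken as total minus nonspecific.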

[2] = target: T2, mouse melanopsin (Mus musculus, UniProt Q9QXZ9); assay: Melanopsin photocurrent in Xenopus oocytes; format: cell-based
T2 sequence (Q9QXZ9 1-521): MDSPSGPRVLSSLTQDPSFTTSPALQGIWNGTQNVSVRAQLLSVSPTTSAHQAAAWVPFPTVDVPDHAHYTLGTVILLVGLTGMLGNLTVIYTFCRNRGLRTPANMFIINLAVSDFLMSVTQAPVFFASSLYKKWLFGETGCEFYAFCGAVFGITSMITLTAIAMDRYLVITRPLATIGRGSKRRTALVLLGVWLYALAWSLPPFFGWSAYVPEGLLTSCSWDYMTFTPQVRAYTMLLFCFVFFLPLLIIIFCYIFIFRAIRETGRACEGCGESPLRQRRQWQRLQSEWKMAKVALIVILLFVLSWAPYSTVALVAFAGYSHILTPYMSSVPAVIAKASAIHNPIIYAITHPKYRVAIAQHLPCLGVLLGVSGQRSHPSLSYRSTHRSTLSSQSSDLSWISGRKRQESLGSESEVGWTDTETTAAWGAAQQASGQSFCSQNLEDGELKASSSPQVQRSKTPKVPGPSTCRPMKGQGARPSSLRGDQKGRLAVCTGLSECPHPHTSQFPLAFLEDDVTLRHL
Method in brief: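 Stage IV Xenopus oocytes injected with in vitro transcribed, polyadenylated mRNAs for mouse melanopsin, TrpC3, Gαq and Arrb1. Test compound was perfused for 3 min at increasing concentrations before 50 µM 11-cis retinal was added. Melanopsin photocurrent was recorded intracellularly in response to 60 s white light, averaged over n = 5 oocytes.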

[3] = target: T1, human melanopsin; assay: Ca^2+ release assay in CHO^Opn4 cells; format: cell-based
[4] = tested on: neonatal mice; assay: Negative phototaxis assay; format: in vivo; settings: WT neonatal pups (P7-P9), 30 mg kg^−1 sub-cutaneous, 480 nm light
Method in brief: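 WT and Opn4−/− pups aged P7–P9 were tested once daily. Pups were dark-adapted for 1 h, then given vehicle or compound at 30 mg kg−1 s.c. Each pup wore a head reflective sticker and sat in a transparent tube for 10 min. After 5 min of darkness, the head end was lit with 480 nm light at 9.5 × 10^15 ph/cm2/s. IR video covered 2 min before and 5 min after light onset. Head distance was scored in 1 s bins, and mean activity was compared before and after light. Pups without any bin above 1.3 mm/bin before light were excluded.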

[5] = tested on: rod/cone photoreceptors; assay: Electroretinogram; format: in vivo; settings: WT C57BL/6J and Opn4^−/− mice, 30 mg kg^-1, recorded within 30 min of administration, versus vehicle
[6] = Pharmacokinetics: retina and brain levels after IP dosing; format: in vivo; settings: mice, 30 mg kg^−1 IP, within 2 h
Method in brief: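 Mice were dosed at 30 mg kg−1 IP, and retina and brain were sampled at several times afterwards. Frozen brains were homogenised in four volumes of 50% water/30% 2-propanol/20% DMSO and spiked with internal standard. Samples were centrifuged and the supernatant analysed by LC/MS/MS. Quantitation used a standard curve (0–5,000 ng/ml) prepared in homogenate.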

[7] = tested on: 74 biological targets including GPCRs and ion channels; assay: Radioligand binding panel of 74 biological targets; settings: 10 µM
[8] = tested on: mice; assay: Pupillary light reflex; format: in vivo; settings: 10^13 ph.cm^−2.s^−1
Method in brief: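 rd, WT and Opn4−/− mice carried an acrylic headpost and had at least 1 wk of recovery. Dark-adapted mice received vehicle or compound at 30 mg kg−1 IP 20 min before the first light, plus tropicamide in the left eye. The right eye was filmed under IR at 30 Hz. Each 5 min sequence was 1 min dark, 1 min 480 nm light (1 × 10^13 or 1 × 10^10 ph.cm−2.s−1), then 3 min dark. Sequences were repeated 19, 29 and 39 min post-injection. Pupil diameter was normalised to the mean of the first 20 s of darkness; n = 6–7.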

Structure (SMILES) | Hill slope, displacement of [^3H]2-AA41612 [1] | IC50 [2] | IC50 [3] | effect on light aversion (negative phototaxis) behavior [4] | effect on rod and rod/cone electroretinogram [5] | fraction cleared from the retina [6] | inhibition of radioligand binding to a panel of 74 biological targets [7] | effect on PLR under high light intensity ([8]; Wild type (WT) mice) | attenuation of pupil constriction in response to light ([8]; adult rd mice, 30 mg kg^−1 i.p. 20 min prior) | slope of Schild regression (dose ratio) plot ([3]; versus 9-cis retinal, light-exposed CHO^Opn4 cells)
CC1=C(/C=C/C(C)=C\C=C\C(C)=C\C=O)C(C)(C)CCC1 [9-cis retinal, reference compound] | ~1.0 |  |  |  |  |  |  |  |  | 
COc1cc(Cl)c(S(=O)(=O)N2CCCCC2)cc1Cl [AA41612, 1-(2,5-Dichloro-4-methoxy-benzenesulfonyl)-piperidine] | ~1.0 | 20 nM | 15.8 ± 1.8 nM |  |  |  |  |  |  | 
COc1ccc(S(=O)(=O)N2CCCCC2)cc1C [AA92593, 1-((4-methoxy-3-methylphenyl)sulfonyl)piperidine] | ~1.0 | 190 nM |  | significantly reduced; also recorded: remarkably reduced light aversion behavior | no noticeable inhibition of rod/cone photoreceptors | > 95% | failed to inhibit radioligand binding | attenuated PLR | ~ 50% | 0.9
